Screening data as filed in PubChem.
This is a sample that favours compounds with a hit; in the whole collection about 5.9% have one here.
Measles CPE = protection of cells from measles virus. Measles virus-infected cells, CPE protection, absorbance. protection (pct of control), % at 4 µM. hit rate 1.5% among 140,000; in the data active = protection mostly above about 24%, no sharp cut-off; inactive = mostly below about 26%
Cav32 inh = blocks human Cav3.2 T-type calcium channel. O95180. Cav3.2-expressing cells, Fluo-4 calcium fluorescence FDSS; stronger effect = lower value. B-score at 10 µM. hit rate 4% among 100,000. AID 449739;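 active = single-dose well whose peak fluorescence ratio is a statistical outlier from its plate by either plate-standardised score or position-corrected B-score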
Phagocytosis inh = inhibitors of macrophage phagocytosis; J774A.1 macrophage IgG-bead phagocytosis, imaging; inhibition, % at 5 µM; hit rate 0.07% among 110,000; AID 1029;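 active = inhibition above the mean of the plate negative controls plus 5 SD, cut at about 13% in these data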;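 also: phagocytic index as fraction of beads internalized from green versus red external bead signal; plate controls were DMSO negative control for no effect and cytochalasin-D positive control for full effect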
Pyk2 oligo antag = antagonists of human Pyk2 oligomerization. z-score (the deposit names both 25 µM and 10 µM). Q293 cells, Pyk2 FERM NanoBiT luminescence; stronger effect = lower value. hit rate 0.83% among 99,000. Q14289;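 active = Z-score of -3 or lower, scaled per plate to the spread of control and sample wells; inactive = z-score above -3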;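 also: negative z-score means lost luminescence so less FERM oligomerization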
HIV Rev-RRE inh = disrupts HIV-1 Rev binding to RRE RNA; P05866; Rev peptide-RRE RNA binding, FRET; inhibition, % at 8 µM; hit rate 0.79% among 97,000; AID 704;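 active = inhibition above the screen-wide mean plus 3 SD, cut at about 35% in these data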;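 also: 0% = median DMSO wells and 100% = median Neomycin B control wells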
Target sequence (P05866 whole entry, looked up): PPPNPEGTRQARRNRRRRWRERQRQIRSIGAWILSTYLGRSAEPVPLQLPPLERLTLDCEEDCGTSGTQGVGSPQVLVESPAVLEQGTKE
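Test system: Cy5-tagged RRE RNA duplex with fluorescein-tagged Rev peptide; Probe or stimulus: labelled Rev peptide; Schedule: 5 min preincubation and 15 min binding, 25 °C; Signal: FRET fluorescence readout; Evaluation: % inhibition from 671/540 nm acceptor-to-donor ratio, scaled between controls; Control set: DMSO and neomycin B.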
hDAT+cocaine = human DAT dopamine uptake with cocaine, either direction. LLC-PK1 hDAT cells, [14C]-dopamine uptake with cocaine IC80; actives deviate in either direction. B-score at 10 µM. hit rate 1.3% among 110,000. AID 449768;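 active = Z score or B-score, a plate-position-corrected score, falls beyond the plate's 99.7% confidence bounds, in either direction; inactive = both scores lie inside the 99.7% bounds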;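 also: scored against the spread of the other compound wells on the same plate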
Target sequence (Q01959 whole entry, looked up): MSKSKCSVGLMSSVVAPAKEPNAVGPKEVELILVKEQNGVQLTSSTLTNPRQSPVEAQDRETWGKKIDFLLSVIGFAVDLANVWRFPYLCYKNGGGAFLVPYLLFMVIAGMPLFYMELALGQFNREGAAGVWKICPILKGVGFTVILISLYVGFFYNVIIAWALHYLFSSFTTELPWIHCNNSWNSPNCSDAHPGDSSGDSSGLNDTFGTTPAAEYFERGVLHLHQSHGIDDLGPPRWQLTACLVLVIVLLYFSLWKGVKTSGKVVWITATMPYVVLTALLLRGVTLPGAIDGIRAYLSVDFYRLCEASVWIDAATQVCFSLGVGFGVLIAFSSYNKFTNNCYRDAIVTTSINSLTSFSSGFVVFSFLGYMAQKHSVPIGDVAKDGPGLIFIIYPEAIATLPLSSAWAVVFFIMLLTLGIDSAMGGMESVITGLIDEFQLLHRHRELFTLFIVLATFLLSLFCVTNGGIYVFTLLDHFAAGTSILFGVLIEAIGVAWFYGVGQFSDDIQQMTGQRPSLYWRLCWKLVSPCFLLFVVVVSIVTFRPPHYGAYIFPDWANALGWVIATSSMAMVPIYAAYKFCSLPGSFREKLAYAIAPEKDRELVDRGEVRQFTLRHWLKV
Numbers without * were called inactive; x = no result shown; [ ] = remark or other dose.

SMILES	Measles CPE	Cav32 inh	Phagocytosis inh	Pyk2 oligo antag	HIV Rev-RRE inh	hDAT+cocaine
Cc1cccc(NC(=S)NNC(=O)c2csc3c2CCCC3)c1	15.8	-3.48*	x	-0.71	-1.0	1.01
CCC(C)(C)NC(=O)C(c1ccco1)N(C(=O)CNC(=O)c1cccs1)c1cccnc1 (configuration not stated)	4.4	0.0898	x	-0.87	-1.7	-8.17*
CS(=O)(=O)N(CC(=O)NC1CCCC1)c1cccc(F)c1	18.4	1.01	2.7	0.8	0.7	-0.867
O=C(COc1ccc(Br)cc1)N1CCOCC1	7.2	1.03	x	1.25	3.2	1.66
Cc1cccc(N(CC(=O)NC2CCCC2)C(=O)c2cc3cc4cccc(C)c4nc3s2)c1C	24.9	-3.26*	x	-0.55	1.4	0.531
O=C(O)/C=C/C(=O)NNC(=O)c1cccc(Br)c1	12.9	x	-8.2	x	x	x
CC1=C(C(=O)OCc2ccc3c(c2)OCO3)C(c2ccccc2OCc2ccccc2)NC(=O)N1 (configuration not stated)	17.4	-3.44	0.1	-3.23*	1.3	-0.706
CN(CC(=O)Nc1ccc(C#N)cc1)CC(=O)Nc1ccc(N2CCOCC2)cc1	13.0	x	-5.8	x	x	x
Cc1cccc(N2CCN(C(=O)c3ccc(CS(=O)(=O)c4ccccc4C)o3)CC2C)c1 (configuration not stated)	6.1	-5.74*	x	-1.45	0.3	0.62
COc1ccc(NC(=S)NCCc2ccccc2)c(OC)c1	26.8	-0.0301	-0.4	0.27	1.2	-0.007
CCc1ccc(CNc2ccc(O)cc2)cc1	4.5	-2.49	-1.0	0.4	-3.9	2.91*
CCc1nc2ccc(C(=O)O)cc2nc1CC	12.2	x	-9.6	x	x	x
Cc1cccc(/C=N/NC(=O)C2CCCNC2=O)c1 (configuration not stated)	8.8	x	-1.9	x	x	x
Cc1ccc(NC(=S)NCCC(c2ccccc2)c2ccccc2)c(C)c1	3.7	-3.18	0.3	-1.33	5.8	1.23
O=C(NCCC(=O)N1CCN(c2ncccn2)CC1)c1ccccc1	31.9*	0.793	-1.0	0.66	1.4	1.33
O=C(NN1CCOCC1)c1cc(-c2cccc(Cl)c2)nc2ccccc12	42.6*	-0.0297	x	-0.55	2.3	-0.647
CON1C(=O)C(=O)N(OC)C(C)(C)C1(C)C	17.1	x	-13.2	x	x	x
COc1cccc(-c2csc(N3CCN(C(=O)Nc4ccc(F)cc4)CC3)n2)c1	6.9	-6.48*	x	-0.02	-1.2	0.459
COc1ccc(OCC(=O)Nc2ccccc2OC)cc1	4.2	-1.01	-0.4	0.92	x	-1.36
Cc1ccc(-n2nc3ccc(NC(=O)/C=C/c4ccco4)cc3n2)cc1	11.8	x	x	x	x	x
CCC(=O)Nc1cc(C(=O)OCC(=O)c2ccccc2)ccc1C	3.2	x	-1.6	x	x	x
CCCOC(=O)c1ccc(NC(=O)c2cc(OC)c(OC)c(OC)c2Br)cc1	2.5	x	-0.8	-2.04	6.0	-0.632
O=S(=O)(CCSc1nc2ccccc2o1)c1nc2ccccc2s1	-0.1	-1.34	-1.4	-3.12*	-2.2	0.103
CCCCN(CC)Cc1ccc(CNC(=O)Nc2ccc(OC)cc2OC)o1	13.0	0.382	x	1.18	0.8	-0.377
COc1ccc(NC(=O)CCCn2c(=O)[nH]c3ccccc3c2=O)cc1	17.0	0.883	0.4	-0.15	-1.1	0.623
SMILES	Measles CPE	Cav32 inh	Phagocytosis inh	Pyk2 oligo antag	HIV Rev-RRE inh	hDAT+cocaine
O=C(CN1CCN(S(=O)(=O)c2ccccc2)CC1)Nc1cccc(C(F)(F)F)c1	3.8	-7.71*	-0.4	-0.84	6.5	-0.551
C=CCN1C=C2C(=O)C(C)(OC(=O)CC)C(=O)C=C2C=C1CCCC (configuration not stated)	x	0.963	x	x	x	-2.76*
COc1cccc(COc2ccc3c(C)c(Cc4ccccc4)c(=O)oc3c2)c1	x	-3.68*	x	-0.49	10.6	-1.35
CN1CCN(c2ccc(Cl)cc2NC(=O)C2COc3ccccc3O2)CC1 (configuration not stated)	22.4	-4.54*	-1.0	-0.87	x	0.716
O=C(NCCCN1CCc2ccccc2C1)Nc1ccc(Cl)cc1	3.0	-1.3	-2.8	0.29	6.1	-2.52*
COc1cc(NC(=O)c2cccc(Cl)c2)c(OC)cc1NC(=O)CN1CCOCC1	73.4*	-0.533	-0.4	-0.57	12.9	1.86
Fc1ccc(C(c2nnnn2Cc2cccs2)N2CCN(C3CCCC3)CC2)cc1 (configuration not stated)	7.6	-0.464	-0.7	-1.47	5.4	-0.223
CCC(OC(=O)C(NC(=O)c1ccccc1)c1ccccc1)C(=O)Nc1cc(C)on1 (configuration not stated)	47.0*	-1.97	0.6	-0.62	4.2	0.338
O=C(NCCc1csc(-c2ccc(C(F)(F)F)cc2)n1)c1cccs1	17.3	-6.12*	0.2	x	10.3	2.06*
CCCCOCCCNC(=O)c1cccs1	4.4	-1.06	-5.0	1.09	3.7	0.00694
O=C(NNS(=O)(=O)c1ccc2ccccc2c1)NC1CCCCC1	51.9*	x	-11.4	x	x	x
CNC(=O)c1[nH]cnc1C(=O)Nc1ccc(C)cc1	14.5	-0.144	x	x	5.3	0.229
C=CCn1c(SCC(=O)Nc2sccc2C(N)=O)nc2ccc(Cl)cc2c1=O	7.9	0.502	-5.8	-3.24*	9.6	-0.534
O=S(=O)(NCc1ccco1)c1cnc(Cl)c(Br)c1	5.2	x	-3.4	1.06	x	x
Cc1[nH]ccc(=O)c1OC1OC(CO)C(O)C(O)C1O (configuration not stated)	9.9	1.26	x	x	x	0.983
Cc1c(C(=O)NCC2CCCO2)oc2ccc(S(=O)(=O)N3CCCCC3)cc12 (configuration not stated)	19.6	x	x	x	x	x
O=c1c2ccc(Cl)cc2nc(-c2cccc(C(F)(F)F)c2)n1O	19.0	-5.85*	-3.6	-0.25	2.8	-0.0326
O=C(c1ccc(Cl)cc1)N1CCC(=O)N(C(CO)Cc2ccccc2)CC1 (configuration not stated)	x	0.136	x	x	x	0.813
CCCCSc1nc(N)c(C#N)c(-c2cccs2)c1C#N	17.3	0.651	-0.8	-3.84*	12.9	-1.44
COc1nc(Oc2ccc(=O)[nH]n2)nc(N2CCOCC2)n1	44.2*	-0.183	x	0.18	3.0	0.727
CCN(CC)S(=O)(=O)c1ccc(OC)c(NC(=S)Nc2cccc(C)c2C)c1	44.9*	x	-9.8	x	x	x
CCOC(=O)Cc1csc(NC(=O)c2ccc(Cl)nc2)n1	3.9	0.131	x	0.17	41.0*	1.04
O=c1[nH]c(/C(Cl)=C/c2cccc(C(F)(F)F)c2)nc2cc(Cl)ccc12	16.9	x	x	x	x	x
O=C1c2ccccc2NC(c2ccc(Cl)cc2Cl)N1O (configuration not stated)	19.7	-0.0861	x	-0.31	-0.3	0.496
Cc1cccc(-c2nnc(SCc3nc4ccccc4[nH]3)n2Cc2ccco2)c1	21.2	-4.8*	-2.5	0.44	10.1	2.26
